Source: ChEMBL document CHEMBL3864151, “Discovery of imidazopyridazines as potent Pim-1/2 kinase inhibitors” (Bioorg Med Chem Lett, 2016)

Tests used:
[1] = Intrinsic clearance in rat liver microsomes at 1 uM after 30 mins by LC-MS HRMS analysis; format: ADME; settings: read-out: CLH
[2] = Intrinsic clearance in human liver microsomes at 1 uM after 30 mins by LC-MS HRMS analysis; format: ADME; settings: read-out: CLH
[3] = biological target: Serine/threonine-protein kinase PIM (Homo sapiens, UniProt P11309+Q9P1W9+Q86V86); test: Inhibition of Pim1/2 in human KMS-12 cells assessed as decrease in BAD phosphorylation at Ser112 by Western blot method; format: cell-based
[4] = biological target: Serine/threonine-protein kinase pim-2 (Homo sapiens, UniProt Q9P1W9); test: Inhibition of recombinant Pim2 (unknown origin) by electrochemiluminescence assay
Sequence of Serine/threonine-protein kinase pim-2 (Q9P1W9 whole entry): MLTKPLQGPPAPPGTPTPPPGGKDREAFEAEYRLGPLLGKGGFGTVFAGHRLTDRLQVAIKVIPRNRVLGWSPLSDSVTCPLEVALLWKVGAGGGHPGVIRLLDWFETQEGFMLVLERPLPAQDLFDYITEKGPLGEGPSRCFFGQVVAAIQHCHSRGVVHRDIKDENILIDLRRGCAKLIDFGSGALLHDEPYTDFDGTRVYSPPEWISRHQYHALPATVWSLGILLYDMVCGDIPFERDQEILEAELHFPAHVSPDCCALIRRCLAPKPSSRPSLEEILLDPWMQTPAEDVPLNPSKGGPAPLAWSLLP

[5] = Clearance in Sprague-Dawley rat at 2 mg/kg, iv; format: ADME, organism-based; settings: in vivo; for clearance: Sprague-Dawley
Summary of the method: (§1)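 Male Sprague Dawley rats, 3 animals per dosing route, mean values. iv dose 2 mg/kg as a solution in DMSO; po dose 5 mg/kg in 1% Tween 80, 2% HPMC, 97% water/methanesulfonic acid pH 2.2.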

[6] = AUC (0 to infinity) in Sprague-Dawley rat at 5 mg/kg, po; format: ADME, organism-based; set-up: dose 5 mg/kg, route oral, time infinity; settings: in vivo; for AUC(0-inf): Sprague-Dawley; summary of the method: as §1
[7] = Oral bioavailability in Sprague-Dawley rat at 5 mg/kg; format: ADME, organism-based; settings: in vivo; for bioavailability: Sprague-Dawley; summary of the method: as §1
[8] = Mean residence time in Sprague-Dawley rat at 2 mg/kg, iv; format: ADME, organism-based; settings: in vivo; summary of the method: as §1
[9] = Volume of distribution at steady state in Sprague-Dawley rat at 2 mg/kg, iv; format: ADME, organism-based; settings: in vivo, read-out: Vdss; summary of the method: as §1
[10] = biological target: Serine/threonine-protein kinase pim-1 (Homo sapiens, UniProt P11309); test: Inhibition of recombinant Pim1 (unknown origin) by electrochemiluminescence assay
Sequence of Serine/threonine-protein kinase pim-1 (P11309 whole entry): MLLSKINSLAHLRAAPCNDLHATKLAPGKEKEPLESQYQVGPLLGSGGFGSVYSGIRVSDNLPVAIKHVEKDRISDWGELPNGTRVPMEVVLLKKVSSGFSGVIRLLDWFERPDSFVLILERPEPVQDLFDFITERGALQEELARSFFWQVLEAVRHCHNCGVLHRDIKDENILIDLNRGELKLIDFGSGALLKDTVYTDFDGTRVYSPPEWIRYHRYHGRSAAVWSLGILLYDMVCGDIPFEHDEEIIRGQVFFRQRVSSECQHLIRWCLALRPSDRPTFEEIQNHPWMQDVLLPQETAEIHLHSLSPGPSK

[11] = Clearance in Sprague-Dawley rat at 2 mg/kg, iv relative to liver blood flow; format: ADME, organism-based; settings: in vivo; summary of the method: as §1
[12] = biological target: Voltage-gated inwardly rectifying potassium channel KCNH2 (Homo sapiens, UniProt Q12809); test: Inhibition of radiolabeled dofetilide binding to human ERG expressed in HEK293 cells
Sequence of Voltage-gated inwardly rectifying potassium channel KCNH2 (Q12809 whole entry): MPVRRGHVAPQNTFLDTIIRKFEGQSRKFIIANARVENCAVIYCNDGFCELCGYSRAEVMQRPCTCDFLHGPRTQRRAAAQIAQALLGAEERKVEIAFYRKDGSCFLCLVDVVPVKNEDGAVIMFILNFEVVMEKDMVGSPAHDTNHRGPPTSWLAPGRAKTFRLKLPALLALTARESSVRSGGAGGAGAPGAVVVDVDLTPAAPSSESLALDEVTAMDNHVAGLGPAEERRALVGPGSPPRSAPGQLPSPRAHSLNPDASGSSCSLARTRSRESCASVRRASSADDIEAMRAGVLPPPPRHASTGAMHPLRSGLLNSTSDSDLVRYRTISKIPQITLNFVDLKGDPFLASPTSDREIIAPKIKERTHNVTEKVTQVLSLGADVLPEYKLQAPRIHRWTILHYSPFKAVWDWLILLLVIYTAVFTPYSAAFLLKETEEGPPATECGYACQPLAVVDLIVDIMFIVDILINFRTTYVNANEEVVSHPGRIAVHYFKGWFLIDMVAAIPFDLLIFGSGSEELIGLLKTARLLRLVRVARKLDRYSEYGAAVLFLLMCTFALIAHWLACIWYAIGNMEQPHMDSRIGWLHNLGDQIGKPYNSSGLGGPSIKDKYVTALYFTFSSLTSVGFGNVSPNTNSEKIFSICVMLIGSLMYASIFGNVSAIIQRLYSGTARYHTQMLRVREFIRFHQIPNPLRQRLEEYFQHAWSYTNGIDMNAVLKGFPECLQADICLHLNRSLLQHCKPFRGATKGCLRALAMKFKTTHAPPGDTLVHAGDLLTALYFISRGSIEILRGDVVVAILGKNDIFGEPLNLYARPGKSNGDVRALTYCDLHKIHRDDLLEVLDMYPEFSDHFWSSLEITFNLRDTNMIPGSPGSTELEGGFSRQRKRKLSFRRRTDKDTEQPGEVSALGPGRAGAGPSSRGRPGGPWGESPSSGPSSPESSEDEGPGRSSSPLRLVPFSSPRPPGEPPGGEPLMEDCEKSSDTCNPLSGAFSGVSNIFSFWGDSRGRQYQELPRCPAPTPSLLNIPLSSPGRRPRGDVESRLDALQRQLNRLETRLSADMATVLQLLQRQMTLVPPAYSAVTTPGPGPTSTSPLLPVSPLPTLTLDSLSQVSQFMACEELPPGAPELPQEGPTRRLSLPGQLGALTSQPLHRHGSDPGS

SMILES | microsomal CLint at 1 µM [1] | microsomal CLint at 1 µM [2] | IC50 [3] | IC50 [10] | other results
C[C@H]1CC[C@H](N)CN1c1ccncc1Nc1ncc2ccc(-c3c(F)cccc3F)nn12 | 477 µL/min/mg | 80 µL/min/mg | – | – | –
N[C@H]1CCCN(c2ccncc2Nc2ncc3ccc(-c4ccccc4Cl)nn23)C1 | 122 µL/min/mg | 90 µL/min/mg | 2668 nM | – | IC50 [4]: 3.4 nM
CN[C@H]1CCCN(c2ccncc2Nc2ncc3ccc(-c4c(F)cccc4F)nn23)C1 | 185 µL/min/mg | 66 µL/min/mg | – | – | –
C[C@@H]1C[C@H](N)CN(c2ccncc2Nc2ncc3ccc(-c4ncccc4F)nn23)C1 | 91 µL/min/mg | 33 µL/min/mg | – | – | clearance [5]: 26.7 mL/min/kg; AUC(0-inf) [6]: 3.2 µM·h; bioavailability [7]: 60%; MRT [8]: 4.3 h; Vd [9]: 6.7 L/kg
N[C@H]1CCCN(c2ccnc(NC(=O)c3c[nH]c4ccc(-c5ccccc5F)nc34)c2)C1 | – | – | – | 65 nM | IC50 [4]: 314 nM
O[C@H]1CCCN(c2ccncc2Nc2ncc3ccc(-c4c(F)cccc4F)nn23)C1 | > 399 µL/min/mg | 472 µL/min/mg | 4807 nM | 2.9 nM | –
N[C@H]1CCCN(c2ccncc2Nc2ncc3ccc(-c4nccs4)nn23)C1 | 54 µL/min/mg | 27 µL/min/mg | 602 nM | – | IC50 [4]: 2.9 nM
N[C@H]1CCC[C@@H](c2ccncc2Nc2ncc3ccc(-c4c(F)cccc4F)nn23)C1 (racemic) | 106 µL/min/mg | < 10 µL/min/mg | 5120 nM | 3.7 nM | –
N[C@H]1CCCN(c2ccccc2Nc2ncc3ccc(-c4c(F)cccc4F)nn23)C1 | 63 µL/min/mg | 82 µL/min/mg | 3440 nM | – | –
N[C@H]1CCCN(c2ncncc2Nc2ncc3ccc(-c4c(F)cccc4F)nn23)C1 | 110 µL/min/mg | 28 µL/min/mg | > 15800 nM | – | –
N[C@@H]1CN(c2ccncc2Nc2ncc3ccc(-c4c(F)cccc4F)nn23)CC[C@H]1F | > 399 µL/min/mg | 443 µL/min/mg | – | – | –
N[C@H]1CCCN(c2sncc2Nc2ncc3ccc(-c4c(F)cccc4F)nn23)C1 | 167 µL/min/mg | 28 µL/min/mg | – | 56 nM | IC50 [4]: 148 nM
N[C@@H]1CCCN(c2ccncc2Nc2ncc3ccc(-c4c(F)cccc4F)nn23)C1 | 280 µL/min/mg | 90 µL/min/mg | – | – | –
N[C@H]1CCCN(c2ccncc2Nc2ncc3ccc(-c4ccccc4F)nn23)C1 | 120 µL/min/mg | 48 µL/min/mg | 1536 nM | 0.23 nM | IC50 [4]: 1.6 nM
Fc1cccc(F)c1-c1ccc2cnc(Nc3cnccc3N3CCCCC3)n2n1 | > 399 µL/min/mg | 399 µL/min/mg | – | – | –
C[C@H]1C[C@H](N)CN(c2ccncc2Nc2ncc3ccc(-c4c(F)cccc4F)nn23)C1 | 347 µL/min/mg | 111 µL/min/mg | – | – | –
C[C@H]1[C@@H](N)CCCN1c1ccncc1Nc1ncc2ccc(-c3c(F)cccc3F)nn12 | 312 µL/min/mg | – | – | – | –

SMILES | microsomal CLint at 1 µM [1] | microsomal CLint at 1 µM [2] | IC50 [3] | IC50 [10] | other results
N[C@H]1CCN(c2ccncc2Nc2ncc3ccc(-c4c(F)cccc4F)nn23)C1 | < 14 µL/min/mg | 15 µL/min/mg | – | – | –
C[C@@H]1CC[C@H](N)CN1c1ccncc1Nc1ncc2ccc(-c3cccc(F)n3)nn12 | 194 µL/min/mg | 71 µL/min/mg | – | – | –
N[C@H]1CCCN(c2ccncc2Nc2ncc3ccc(-c4c(F)cccc4F)nn23)C1 | 130 µL/min/mg | 66 µL/min/mg | 403 nM | 0.07 to 0.1 nM | CL [5]: 23.3 mL/min/kg; CL [11]: 40%; AUC [6]: 3.7 µM·h; F [7]: 16%; MRT [8]: 5.6 h; Vd [9]: 7.9 L/kg
N[C@H]1CCCN(c2ccncc2Nc2ncc3ccc(-c4ccccn4)nn23)C1 | < 10 µL/min/mg | < 10 µL/min/mg | 1760 nM | – | –
N[C@H]1CCCN(c2ccncc2Nc2ncc3ccc(-c4cccnc4F)nn23)C1 | 39 µL/min/mg | 34 µL/min/mg | 6599 nM | 0.23 nM | –
N[C@H]1CCCN(c2ccncc2Nc2ncc3ccc(-c4ccc(F)cc4F)nn23)C1 | 132 µL/min/mg | 31 µL/min/mg | 1761 nM | 0.38 nM | IC50 [4]: 3.1 nM
N[C@H]1CCCN(c2cnccc2Nc2ncc3ccc(-c4c(F)cccc4F)nn23)C1 | 61 µL/min/mg | 67 µL/min/mg | – | – | –
N[C@H]1C[C@@H](F)CN(c2ccncc2Nc2ncc3ccc(-c4c(F)cccc4F)nn23)C1 | 143 µL/min/mg | 51 µL/min/mg | 983 nM | 0.78 nM | –
C[C@@H]1CCN(c2ccncc2Nc2ncc3ccc(-c4c(F)cccc4F)nn23)C[C@H]1N | 219 µL/min/mg | 71 µL/min/mg | 212 nM | 0.035 nM | IC50 [4]: 0.18 nM
N[C@H]1CCCN(c2ccncc2Nc2ncc3ccc(-c4ccc(Cl)cc4Cl)nn23)C1 | 260 µL/min/mg | 100 µL/min/mg | 5007 nM | 1.8 nM | –
N[C@H]1CCCN(c2ccncc2Nc2ncc3ccc(Cl)nn23)C1 | 27 µL/min/mg | 18 µL/min/mg | – | – | –
C[C@@H]1[C@@H](N)CCCN1c1ccncc1Nc1ncc2ccc(-c3c(F)cccc3F)nn12 | 344 µL/min/mg | 79 µL/min/mg | – | – | –
C[C@]1(N)CCCN(c2ccncc2Nc2ncc3ccc(-c4c(F)cccc4F)nn23)C1 (racemic) | 311 µL/min/mg | 91 µL/min/mg | – | – | –
N[C@H]1CCCN(c2ccncc2Nc2ncc3ccc(-c4ncccc4F)nn23)C1 | 40 µL/min/mg | 36 µL/min/mg | – | – | clearance [5]: 11.7 mL/min/kg; CL [11]: 21%; AUC(0-inf) [6]: 7.3 µM·h; bioavailability [7]: 28%; MRT [8]: 4.1 h; Vd [9]: 3.3 L/kg
C[C@@H]1CC[C@H](N)CN1c1ccncc1Nc1ncc2ccc(-c3c(F)cccc3F)nn12 | > 399 µL/min/mg | 203 µL/min/mg | – | – | clearance [5]: 91.7 mL/min/kg; IC50 [12]: 19700 nM; AUC(0-inf) [6]: 3.3 µM·h; bioavailability [7]: 141%; MRT [8]: 4 h; Vd [9]: 21.7 L/kg
C[C@H]1CCN(c2ccncc2Nc2ncc3ccc(-c4c(F)cccc4F)nn23)C[C@H]1N | > 399 µL/min/mg | 130 µL/min/mg | 2982 nM | 0.26 nM | –
